Results as given in ChEMBL document CHEMBL1127847, “Cyclic GMP phosphodiesterase inhibitors. 2. Requirement of 6-substitution of quinazoline derivatives for potent and selective inhibitory activity” (J Med Chem, 1994).
pEC50, pIC50: −log10 of the molar value.

Tests used:
Sus scrofa = species: Sus scrofa; experiment: Relaxant effect on PGF2-alpha precontracted porcine coronary arteries; assay type: functional, organism-based
Outline: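 Porcine coronary strips held at 1 g resting tension. Endothelium confirmed by 7 × 10^-9 M bradykinin relaxation after 50 mM KCl. Contraction with PGF2α (final 10^-5 M); at plateau, cumulative concentration-relaxation curves built. Relaxation expressed as % of PGF2α contraction. EC50 from the log cumulative plot, mean ± SEM (n given).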

Phosphodiesterase 1 = Phosphodiesterase 1 (Homo sapiens, UniProt P54750+Q01064+Q14123); experiment: Inhibition of Ca++ calmodulin dependent-PDE 1 from porcine aorta; assay type: protein assay, Sus scrofa; conditions: target entry is the homologue from another species
Outline: (§1)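 Porcine aorta PDE isozyme, two-step radioisotopic assay with 1 µM [3H]substrate: cGMP for type I, cAMP for types II, III and IV. Compounds dissolved in DMSO, diluted in assay buffer over 10^-8 to 10^-4 M, final DMSO under 0.4% (v/v). IC50 taken from the log concentration-inhibition plot (at least three points), mean ± SEM of at least three experiments.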

[1] = biological target: cGMP-dependent 3',5'-cyclic phosphodiesterase (Homo sapiens, UniProt O00408); experiment: Inhibition of cGMP stimulated-PDE 2 from porcine aorta; parameters: species or system Sus scrofa; conditions: target entry is the homologue from another species; outline: as §1
Phosphodiesterase 3A = biological target: T1, Phosphodiesterase 3A (Sus scrofa, UniProt Q9XSW7); experiment: Inhibition of cGMP-inhibited PDE 3 from porcine aorta; outline: as §1
T1 sequence (Q9XSW7 whole entry): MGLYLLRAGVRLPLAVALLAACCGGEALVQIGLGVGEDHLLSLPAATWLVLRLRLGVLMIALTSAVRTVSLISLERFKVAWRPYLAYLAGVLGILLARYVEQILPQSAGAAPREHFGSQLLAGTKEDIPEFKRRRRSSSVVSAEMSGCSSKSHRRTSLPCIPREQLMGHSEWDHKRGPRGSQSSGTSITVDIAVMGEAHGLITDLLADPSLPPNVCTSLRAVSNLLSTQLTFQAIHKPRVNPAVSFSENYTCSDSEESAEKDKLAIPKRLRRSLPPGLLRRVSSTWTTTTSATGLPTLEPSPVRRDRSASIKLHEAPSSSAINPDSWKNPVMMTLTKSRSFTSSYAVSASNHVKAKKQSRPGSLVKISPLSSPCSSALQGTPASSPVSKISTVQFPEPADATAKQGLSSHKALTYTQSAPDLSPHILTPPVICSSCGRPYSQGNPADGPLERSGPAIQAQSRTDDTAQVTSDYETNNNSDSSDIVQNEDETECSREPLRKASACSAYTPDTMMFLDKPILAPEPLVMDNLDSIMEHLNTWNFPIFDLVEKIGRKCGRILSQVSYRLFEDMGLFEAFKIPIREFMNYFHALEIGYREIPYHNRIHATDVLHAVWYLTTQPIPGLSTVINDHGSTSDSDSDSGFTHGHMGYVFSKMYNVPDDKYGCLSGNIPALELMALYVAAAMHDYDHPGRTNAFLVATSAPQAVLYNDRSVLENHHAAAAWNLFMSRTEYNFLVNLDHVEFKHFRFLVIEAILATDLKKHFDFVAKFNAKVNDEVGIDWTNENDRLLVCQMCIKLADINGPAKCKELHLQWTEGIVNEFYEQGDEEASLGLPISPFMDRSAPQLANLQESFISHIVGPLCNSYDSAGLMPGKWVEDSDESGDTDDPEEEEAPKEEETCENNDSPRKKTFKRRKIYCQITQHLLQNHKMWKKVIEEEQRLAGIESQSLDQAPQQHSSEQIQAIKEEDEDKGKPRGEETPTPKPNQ

Phosphodiesterase 4A = biological target: T2, Phosphodiesterase 4A (Sus scrofa, UniProt O77823); experiment: Inhibition of cAMP specific-PDE 4 from porcine aorta; outline: as §1
T2 sequence (O77823 whole entry): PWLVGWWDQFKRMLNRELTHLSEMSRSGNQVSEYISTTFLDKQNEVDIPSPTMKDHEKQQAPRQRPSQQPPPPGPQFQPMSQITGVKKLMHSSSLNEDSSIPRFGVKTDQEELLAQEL

Sequence of cGMP-dependent 3',5'-cyclic phosphodiesterase (O00408 whole entry): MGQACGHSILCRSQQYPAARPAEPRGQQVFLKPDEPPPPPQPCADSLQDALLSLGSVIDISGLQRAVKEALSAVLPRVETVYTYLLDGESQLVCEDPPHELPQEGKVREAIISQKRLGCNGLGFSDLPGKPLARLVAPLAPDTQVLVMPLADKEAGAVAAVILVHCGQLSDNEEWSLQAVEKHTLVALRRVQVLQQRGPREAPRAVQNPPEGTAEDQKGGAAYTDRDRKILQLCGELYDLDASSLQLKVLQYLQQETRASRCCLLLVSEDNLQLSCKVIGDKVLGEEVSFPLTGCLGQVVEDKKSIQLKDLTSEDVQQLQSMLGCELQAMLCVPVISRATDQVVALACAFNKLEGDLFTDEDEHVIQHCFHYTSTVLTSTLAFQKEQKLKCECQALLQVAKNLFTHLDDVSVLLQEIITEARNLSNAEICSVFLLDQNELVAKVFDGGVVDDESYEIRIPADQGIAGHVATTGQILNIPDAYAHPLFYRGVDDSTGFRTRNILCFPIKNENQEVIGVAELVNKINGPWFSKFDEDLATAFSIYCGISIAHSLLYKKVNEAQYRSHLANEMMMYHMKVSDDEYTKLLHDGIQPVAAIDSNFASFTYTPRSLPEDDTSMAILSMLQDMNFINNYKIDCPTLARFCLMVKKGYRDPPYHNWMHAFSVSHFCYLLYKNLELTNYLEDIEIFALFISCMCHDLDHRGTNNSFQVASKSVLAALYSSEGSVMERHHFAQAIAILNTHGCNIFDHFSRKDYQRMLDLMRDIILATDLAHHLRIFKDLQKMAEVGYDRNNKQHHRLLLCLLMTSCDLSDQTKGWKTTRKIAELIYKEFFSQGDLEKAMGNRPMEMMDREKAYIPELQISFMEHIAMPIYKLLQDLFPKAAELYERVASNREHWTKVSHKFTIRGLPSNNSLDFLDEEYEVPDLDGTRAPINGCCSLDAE

SMILES	pEC50 (Sus scrofa)	IC50 (Phosphodiesterase 1)	pIC50 [1]	pIC50 (Phosphodiesterase 3A)	pIC50 (Phosphodiesterase 4A)
COc1cc2c(NCc3ccc4c(c3)OCO4)ncnc2c(OC)c1OC	5.67				
CSc1ccc2ncnc(NCc3ccc4c(c3)OCO4)c2c1	6.92	> 100 µM	< 4.00	< 4.00	< 4.00
COc1ccc2ncnc(NCc3ccc4c(c3)OCO4)c2c1	5.92	> 100 µM	< 4.00		< 4.00
Clc1ccc2ncnc(NCc3ccc4c(c3)OCO4)c2c1	6.72	> 100 µM	< 4.00	< 4.00	< 4.00
N#Cc1ccc2ncnc(NCc3ccc4c(c3)OCO4)c2c1	6.52	> 100 µM	< 4.00	< 4.00	< 4.00
Cc1ccc2ncnc(NCc3ccc4c(c3)OCO4)c2c1	5.81	> 100 µM	< 4.00	< 4.00	< 4.00
